# “Also recorded” adds a separate entry of the source.
# Key:
# Clk (Cdc-like kinase) 2 = conditions: cited from earlier work
# CK2α2β2 holoenzyme = CK2α2β2 holoenzyme (Homo sapiens, UniProt P68400); assay: CK2 radiometric kinase assay, holoenzyme versus CK2α; assay type: biochemical; conditions: CK2β-independent peptide substrate
# How it was run: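 Radiometric CK2 assay comparing isolated human recombinant CK2α with the CK2α₂β₂ holoenzyme across increasing test compound concentrations, using a CK2β-independent peptide substrate. ATP was 100 μM unless stated otherwise.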
# CK2α [1] = biological target: T1, CK2α (Homo sapiens, UniProt P68400); assay: kinase selectivity profiling, residual kinase activity; assay type: biochemical; conditions: compound at 50 μM
# How it was run: (§1)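 The test compound was profiled against a panel of 44 human kinases, with ATP set to the Km of each kinase. Remaining activity was read as % inhibition of each kinase.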
# EphA4 = EphA4 (Homo sapiens, UniProt P54764); assay: as above; assay type: biochemical; conditions: read-out: % inhibition of EphA4
# How it was run: as §1
# pim-1 = pim-1 (Homo sapiens, UniProt P11309); assay: as above; assay type: biochemical; conditions: read-out: % inhibition of pim-1
# How it was run: as §1
# CK2α [2] = biological target: T1, CK2α; assay: CK2 radiometric kinase assay; assay type: biochemical; conditions: compared with compound 2
# CK2α [3] = biological target: T1, CK2α; assay: NMR Saturation Transfer Difference; assay type: binding; conditions: compound 500 μM, CK2α 5 μM
# CK2α^1–335 = biological target: T2, CK2α^1–335 (Homo sapiens, UniProt P68400); assay: native mass spectrometry binding and competition; conditions: 10 μM CK2α; for binding stoichiometry to CK2α by native mass spectrometry: 100 μM IP6 or 10–40 μM 6, 5% DMSO
# T2 sequence (P68400 1-335): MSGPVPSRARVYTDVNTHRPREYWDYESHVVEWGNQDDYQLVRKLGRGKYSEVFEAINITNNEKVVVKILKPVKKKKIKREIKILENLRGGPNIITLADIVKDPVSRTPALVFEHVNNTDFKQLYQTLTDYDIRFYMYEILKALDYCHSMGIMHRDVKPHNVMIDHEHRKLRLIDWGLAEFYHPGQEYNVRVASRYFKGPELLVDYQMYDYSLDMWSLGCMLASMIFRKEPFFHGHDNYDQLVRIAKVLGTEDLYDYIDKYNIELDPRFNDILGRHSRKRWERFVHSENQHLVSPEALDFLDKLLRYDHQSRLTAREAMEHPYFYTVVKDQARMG
# water solubility = assay type: physicochemical; conditions: qualitative, relative to the other compounds of the series
# GSK3β = GSK3β (Homo sapiens, UniProt P49841); assay: kinase selectivity profiling, residual kinase activity; assay type: biochemical; conditions: read-out: % inhibition of GSK3β
# How it was run: as §1
# ACVR1 (ALK2) = biological target: T3, ACVR1 (ALK2) (Homo sapiens, UniProt Q04771); assay: as above; assay type: biochemical; conditions: read-out: % inhibition of ACVR1
# T3 sequence (Q04771 21-509): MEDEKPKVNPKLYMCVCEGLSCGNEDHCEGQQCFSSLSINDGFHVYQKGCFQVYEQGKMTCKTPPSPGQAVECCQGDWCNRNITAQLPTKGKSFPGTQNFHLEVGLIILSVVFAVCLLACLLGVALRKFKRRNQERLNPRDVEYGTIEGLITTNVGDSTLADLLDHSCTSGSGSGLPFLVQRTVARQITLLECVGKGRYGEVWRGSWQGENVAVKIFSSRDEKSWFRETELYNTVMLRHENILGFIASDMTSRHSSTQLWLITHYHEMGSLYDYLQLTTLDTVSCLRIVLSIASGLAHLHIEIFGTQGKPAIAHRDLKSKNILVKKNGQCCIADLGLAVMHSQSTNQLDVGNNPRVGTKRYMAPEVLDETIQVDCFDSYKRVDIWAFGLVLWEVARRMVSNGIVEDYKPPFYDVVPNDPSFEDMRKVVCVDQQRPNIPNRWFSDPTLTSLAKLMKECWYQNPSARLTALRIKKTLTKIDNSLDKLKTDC
# How it was run: as §1
# Clk4 = Clk4 (Homo sapiens, UniProt Q9HAZ1); assay: as above; assay type: biochemical; conditions: read-out: % inhibition of Clk4
# How it was run: as §1
# MLCK (MLCK2) = biological target: T4, MLCK (MLCK2) (Homo sapiens, UniProt Q32MK0); assay: as above; assay type: biochemical; conditions: read-out: % inhibition of MLCK
# T4 sequence (Q32MK0 1-819): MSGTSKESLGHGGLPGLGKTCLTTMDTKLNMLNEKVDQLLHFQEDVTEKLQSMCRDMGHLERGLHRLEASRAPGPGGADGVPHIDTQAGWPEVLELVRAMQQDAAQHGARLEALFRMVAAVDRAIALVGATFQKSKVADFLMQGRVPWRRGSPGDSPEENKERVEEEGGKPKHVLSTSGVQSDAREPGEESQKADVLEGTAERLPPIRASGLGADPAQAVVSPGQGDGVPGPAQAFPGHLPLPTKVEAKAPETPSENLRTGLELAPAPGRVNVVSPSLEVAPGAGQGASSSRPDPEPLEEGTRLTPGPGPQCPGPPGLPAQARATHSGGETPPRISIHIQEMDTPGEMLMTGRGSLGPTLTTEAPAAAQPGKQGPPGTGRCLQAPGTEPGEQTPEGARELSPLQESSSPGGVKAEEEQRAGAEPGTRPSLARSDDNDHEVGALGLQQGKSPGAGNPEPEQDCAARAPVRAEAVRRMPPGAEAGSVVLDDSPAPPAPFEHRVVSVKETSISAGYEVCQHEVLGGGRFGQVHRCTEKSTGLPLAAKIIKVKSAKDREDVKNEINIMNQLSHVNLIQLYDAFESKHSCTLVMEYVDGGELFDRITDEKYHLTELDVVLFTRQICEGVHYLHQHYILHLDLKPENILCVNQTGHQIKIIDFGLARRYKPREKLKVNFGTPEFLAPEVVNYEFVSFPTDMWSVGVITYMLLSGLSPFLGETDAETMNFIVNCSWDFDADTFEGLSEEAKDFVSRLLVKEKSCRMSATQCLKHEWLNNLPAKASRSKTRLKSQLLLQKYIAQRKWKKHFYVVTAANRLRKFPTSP
# How it was run: as §1
# Clk2 = Clk2 (Homo sapiens, UniProt P49760); assay: as above; assay type: biochemical; conditions: read-out: % inhibition of Clk2
# How it was run: as §1
# Dyrk1A = Dyrk1A (Homo sapiens, UniProt Q13627); assay: as above; assay type: biochemical; conditions: read-out: % inhibition of Dyrk1A
# How it was run: as §1
# T1 sequence (P68400 whole entry): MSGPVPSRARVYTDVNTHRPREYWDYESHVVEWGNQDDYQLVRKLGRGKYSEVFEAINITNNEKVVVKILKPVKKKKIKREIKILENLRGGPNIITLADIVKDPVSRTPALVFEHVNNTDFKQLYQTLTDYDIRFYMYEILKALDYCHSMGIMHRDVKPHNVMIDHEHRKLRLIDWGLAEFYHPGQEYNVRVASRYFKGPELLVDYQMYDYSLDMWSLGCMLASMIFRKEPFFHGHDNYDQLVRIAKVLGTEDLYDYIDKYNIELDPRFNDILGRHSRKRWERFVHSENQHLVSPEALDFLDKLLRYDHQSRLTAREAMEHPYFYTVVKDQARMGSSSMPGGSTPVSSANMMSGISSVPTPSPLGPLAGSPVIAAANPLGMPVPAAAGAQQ
# Sequence of EphA4 (P54764 20-986): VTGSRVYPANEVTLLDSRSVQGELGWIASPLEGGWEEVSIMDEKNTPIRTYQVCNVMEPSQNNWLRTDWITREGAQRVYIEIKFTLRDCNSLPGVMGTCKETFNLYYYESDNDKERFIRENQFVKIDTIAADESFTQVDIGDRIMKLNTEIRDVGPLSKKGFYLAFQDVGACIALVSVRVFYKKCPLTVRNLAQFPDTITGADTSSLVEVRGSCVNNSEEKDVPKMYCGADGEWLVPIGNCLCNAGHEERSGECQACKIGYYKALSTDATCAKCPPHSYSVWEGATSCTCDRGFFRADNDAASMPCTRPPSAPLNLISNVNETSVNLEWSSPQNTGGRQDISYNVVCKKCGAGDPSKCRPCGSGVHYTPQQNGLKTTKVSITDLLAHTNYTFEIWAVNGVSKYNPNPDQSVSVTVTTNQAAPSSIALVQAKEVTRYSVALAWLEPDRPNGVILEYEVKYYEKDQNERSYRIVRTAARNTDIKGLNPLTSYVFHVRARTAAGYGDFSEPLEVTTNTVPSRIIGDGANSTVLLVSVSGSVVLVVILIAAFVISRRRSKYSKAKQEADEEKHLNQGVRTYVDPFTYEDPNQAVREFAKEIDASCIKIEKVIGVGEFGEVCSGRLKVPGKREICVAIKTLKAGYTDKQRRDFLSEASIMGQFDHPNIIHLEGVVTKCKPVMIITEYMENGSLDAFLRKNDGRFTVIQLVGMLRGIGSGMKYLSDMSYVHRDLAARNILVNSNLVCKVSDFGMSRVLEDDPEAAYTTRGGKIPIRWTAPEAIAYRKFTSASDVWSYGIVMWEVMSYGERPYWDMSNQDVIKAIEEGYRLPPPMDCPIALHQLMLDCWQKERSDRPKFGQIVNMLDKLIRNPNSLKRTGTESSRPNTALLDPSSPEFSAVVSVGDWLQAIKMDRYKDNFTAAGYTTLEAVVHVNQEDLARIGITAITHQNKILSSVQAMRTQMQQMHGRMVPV
# Sequence of Clk4 (Q9HAZ1 whole entry): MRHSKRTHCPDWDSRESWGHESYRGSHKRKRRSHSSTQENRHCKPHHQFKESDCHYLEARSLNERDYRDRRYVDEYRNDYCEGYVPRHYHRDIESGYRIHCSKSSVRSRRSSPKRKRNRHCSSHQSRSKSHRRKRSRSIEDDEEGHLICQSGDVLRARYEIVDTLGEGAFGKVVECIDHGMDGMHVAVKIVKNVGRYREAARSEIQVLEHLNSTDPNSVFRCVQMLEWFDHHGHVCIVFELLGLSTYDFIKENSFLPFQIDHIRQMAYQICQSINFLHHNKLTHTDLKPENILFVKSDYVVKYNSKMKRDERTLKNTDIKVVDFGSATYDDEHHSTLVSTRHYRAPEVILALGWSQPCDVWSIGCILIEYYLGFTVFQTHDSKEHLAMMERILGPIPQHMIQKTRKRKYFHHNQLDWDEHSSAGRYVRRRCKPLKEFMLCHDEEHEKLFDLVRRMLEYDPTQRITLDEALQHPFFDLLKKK
# Sequence of Clk2 (P49760 whole entry): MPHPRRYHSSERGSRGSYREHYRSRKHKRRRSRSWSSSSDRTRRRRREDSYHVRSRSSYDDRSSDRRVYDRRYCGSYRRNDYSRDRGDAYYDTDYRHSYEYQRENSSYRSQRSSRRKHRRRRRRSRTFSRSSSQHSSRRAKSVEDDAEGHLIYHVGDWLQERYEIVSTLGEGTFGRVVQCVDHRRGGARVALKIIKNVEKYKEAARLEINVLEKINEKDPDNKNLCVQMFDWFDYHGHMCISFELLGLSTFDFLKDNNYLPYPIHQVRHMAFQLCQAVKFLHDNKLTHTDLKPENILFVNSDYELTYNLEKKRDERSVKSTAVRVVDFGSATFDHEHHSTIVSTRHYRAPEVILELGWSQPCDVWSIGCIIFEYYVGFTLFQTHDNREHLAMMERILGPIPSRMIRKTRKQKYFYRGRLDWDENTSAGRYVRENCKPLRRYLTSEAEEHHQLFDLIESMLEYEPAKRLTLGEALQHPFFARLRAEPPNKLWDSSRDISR
# Sequence of CK2α2β2 holoenzyme (P68400 whole entry): as the sequence (P68400 whole entry) above
# Sequence of CK2α2β2 holoenzyme (P67870 whole entry partner): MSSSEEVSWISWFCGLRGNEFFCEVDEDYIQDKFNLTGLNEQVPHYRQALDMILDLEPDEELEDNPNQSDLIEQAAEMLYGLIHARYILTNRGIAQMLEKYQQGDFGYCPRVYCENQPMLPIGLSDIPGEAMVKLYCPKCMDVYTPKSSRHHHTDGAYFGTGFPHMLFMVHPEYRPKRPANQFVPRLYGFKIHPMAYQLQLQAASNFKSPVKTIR
# Sequence of GSK3β (P49841 whole entry): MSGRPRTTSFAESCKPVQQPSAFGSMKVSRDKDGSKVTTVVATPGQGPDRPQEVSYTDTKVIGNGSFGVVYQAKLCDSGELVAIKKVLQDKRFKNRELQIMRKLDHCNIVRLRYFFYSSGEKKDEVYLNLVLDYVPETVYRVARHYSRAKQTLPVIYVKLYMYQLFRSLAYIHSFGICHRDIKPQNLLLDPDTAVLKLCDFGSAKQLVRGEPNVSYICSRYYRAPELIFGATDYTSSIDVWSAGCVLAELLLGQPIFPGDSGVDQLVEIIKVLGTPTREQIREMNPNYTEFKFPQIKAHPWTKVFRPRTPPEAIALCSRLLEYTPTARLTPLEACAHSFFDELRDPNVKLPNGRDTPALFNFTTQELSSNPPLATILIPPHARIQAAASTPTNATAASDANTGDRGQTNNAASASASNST
# Sequence of pim-1 (P11309 whole entry): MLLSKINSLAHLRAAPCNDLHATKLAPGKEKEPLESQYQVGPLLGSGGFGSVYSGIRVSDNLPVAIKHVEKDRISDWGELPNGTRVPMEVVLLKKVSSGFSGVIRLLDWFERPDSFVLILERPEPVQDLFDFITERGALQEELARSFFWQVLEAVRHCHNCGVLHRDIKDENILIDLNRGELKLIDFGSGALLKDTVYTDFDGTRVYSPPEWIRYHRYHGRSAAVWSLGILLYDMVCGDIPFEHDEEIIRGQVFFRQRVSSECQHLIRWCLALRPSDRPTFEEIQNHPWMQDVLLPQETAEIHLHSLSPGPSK
compound,measurement,setting,value
"O=C(O)c1ccc2c(c1)nc(Nc1cccc(Cl)c1)c1ccncc12 [CX-4945, 5-(3-chlorophenylamino)benzo[c][2,6]naphthyridine-8-carboxylic acid]",IC50,Clk (Cdc-like kinase) 2,4 nM
"O=C(O)c1cccc(Nc2nc(-c3cccc([N+](=O)[O-])c3)cs2)c1 [Compound 1, 3-((4-(3-nitrophenyl)thiazol-2-yl)amino)benzoic acid]",inhibition of CK2α2β2 holoenzyme compared with CK2α,CK2α2β2 holoenzyme,inhibited to the same extent
"O=C(O)c1ccc(Nc2nc(-c3cccc([N+](=O)[O-])c3)cs2)cc1 [Compound 2, 4-((4-(3-nitrophenyl)thiazol-2-yl)amino)benzoic acid]",inhibition of CK2α,CK2α [1],full inhibition
same,inhibition at 50 µM,EphA4,55%
same,inhibition at 50 µM,pim-1,54%
"O=[N+]([O-])c1cccc(-c2csc(Nc3ccccc3)n2)c1 [Compound 3, [4-(3-Nitro-phenyl)-thiazol-2-yl]-phenyl-amine]","CK2α inhibitory activity, in words (SAR)",CK2α [2],significant loss of activity
"COC(=O)c1ccc(Nc2nc(-c3cccc([N+](=O)[O-])c3)cs2)cc1 [Compound 4, 4-[4-(3-Nitro-phenyl)-thiazol-2-ylamino]-benzoic acid methyl ester]","CK2α inhibitory activity, in words (SAR)",CK2α [2],significant loss of activity
"O=C(O)c1ccc(Nc2nccs2)cc1 [Compound 5, 4-(Thiazol-2-ylamino)-benzoic acid]","CK2α inhibitory activity, in words (SAR)",CK2α [2],complete lack of activity
"O=C(O)c1ccc(Nc2nc(-c3ccccc3)cs2)cc1 [Compound 6, 4-(4-Phenyl-thiazol-2-ylamino)-benzoic acid]",STD NMR competition with AMP-PNP for binding to CK2α,CK2α [3]; AMP-PNP 500 μM,AMP-PNP was not able to bind to CK2α in the presence of 2-aminothiazole 6
same,STD NMR competition with CX-4945 for binding to CK2α,CK2α [3]; CX-4945 100 μM,did not bind to the same site as CX-4945
same,binding stoichiometry to CK2α by native mass spectrometry,CK2α^1–335,various stoichiometries
same,native MS competition with IP6 for binding to CK2α,"CK2α^1–335; 10 μM compound, 100 μM IP6",competitive ligand of IP6
same,water solubility,water solubility,superior water solubility; also recorded: relatively good solubility in water
"O=C(O)c1ccc(Nc2nc(-c3cccc(Br)c3)cs2)cc1 [Compound 7, 4-[4-(3-Bromo-phenyl)-thiazol-2-ylamino]-benzoic acid]",inhibition at 50 µM,EphA4,73%
same,inhibition at 50 µM,GSK3β,71%
same,inhibition at 50 µM,ACVR1 (ALK2),66%
same,inhibition at 50 µM,Clk4,61%
same,inhibition at 50 µM,MLCK (MLCK2),61%
same,inhibition at 50 µM,Clk2,~30%
same,inhibition at 50 µM,Dyrk1A,~30%
"O=C(O)c1ccc(Nc2nc(-c3ccccn3)cs2)cc1 [Compound 9, 4-(4-Pyridin-2-yl-thiazol-2-ylamino)-benzoic acid]",water solubility,water solubility,superior water solubility; also recorded: relatively good solubility in water
"O=P(O)(O)OC1C(OP(=O)(O)O)C(OP(=O)(O)O)C(OP(=O)(O)O)C(OP(=O)(O)O)C1OP(=O)(O)O (stereo not shown) [IP6, inositol hexakisphosphate, reference compound]",binding stoichiometry to CK2α by native mass spectrometry,CK2α^1–335,1:1 and 1:2 stoichiometry

# — PMC7667462 (Journal of medicinal chemistry, 2019)
